ChEMBL document CHEMBL3046475, “Inhibition of tobacco bacterial wilt with sulfone derivatives containing an 1,3,4-oxadiazole moiety” (J Agric Food Chem, 2012)
In brackets after ≈: the same amount, converted by molar mass.

Experiments:
[1] = tested on: Ralstonia solanacearum; experiment: Antibacterial activity against Ralstonia solanacearum in tobacco field assessed as inhibition of disease at 405 g/ha measured after 21 days of spraying; assay type: functional
Summary of the method: (§1)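 Field trial with foliar spraying, scored 7, 14 and 21 d after treatment. Disease index = (4W + 3X + 2Y + Y)/4A from the plant disease classification sums. Inhibition % = (CK − PT1)/CK × 100, where CK is an untreated blank field. Statistics by ANOVA.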

[2] = tested on: Ralstonia solanacearum; experiment: Antibacterial activity against Ralstonia solanacearum in tobacco field assessed as inhibition of disease at 405 g/ha measured after 7 days of spraying; assay type: functional; summary of the method: as §1
[3] = tested on: Ralstonia solanacearum; experiment: Antibacterial activity against Ralstonia solanacearum in tobacco plant assessed as disease index at 500 ug/ml measured after 14 days of spraying under green house conditions; assay type: functional
Summary of the method: (§2)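 Tobacco seedlings were raised by floating cultivation at 25 °C for 30 d, then transplanted at about the three-leaf stage into pots of 500 g soil, one plant per pot. Plants were sprayed with compound solutions. Morbidity and disease index were recorded per a standard disease investigation and classification protocol at 7, 14 and 21 d, with blank and negative controls.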

[4] = tested on: Ralstonia solanacearum; experiment: Antibacterial activity against Ralstonia solanacearum in tobacco plant assessed as plant morbidity at 500 ug/ml measured after 21 days of spraying under green house conditions; assay type: functional; summary of the method: as §2
[5] = tested on: Ralstonia solanacearum; experiment: Antibacterial activity against Ralstonia solanacearum in tobacco plant assessed as disease index at 500 ug/ml measured after 7 days of spraying under green house conditions; assay type: functional; summary of the method: as §2
[6] = tested on: Ralstonia solanacearum; experiment: Antibacterial activity against Ralstonia solanacearum assessed as growth inhibition at 200 ug/ml by turbidometer test (beneficial crop tobacco plant); assay type: functional
[7] = tested on: Ralstonia solanacearum; experiment: Antibacterial activity against Ralstonia solanacearum in tobacco plant assessed as plant morbidity at 500 ug/ml measured after 7 days of spraying under green house conditions; assay type: functional; summary of the method: as §2
[8] = tested on: Ralstonia solanacearum; experiment: Antibacterial activity against Ralstonia solanacearum assessed as growth inhibition by turbidometer test (beneficial crop tobacco plant); assay type: functional, organism-based
[9] = tested on: Ralstonia solanacearum; experiment: Antibacterial activity against Ralstonia solanacearum in tobacco plant assessed as control efficacy at 500 ug/ml measured after 21 days of spraying under green house conditions; assay type: functional; summary of the method: as §2
[10] = tested on: Ralstonia solanacearum; experiment: Antibacterial activity against Ralstonia solanacearum in tobacco plant assessed as plant morbidity at 500 ug/ml measured after 14 days of spraying under green house conditions; assay type: functional; summary of the method: as §2
[11] = tested on: Ralstonia solanacearum; experiment: Antibacterial activity against Ralstonia solanacearum in tobacco plant assessed as control efficacy at 500 ug/ml measured after 7 days of spraying under green house conditions; assay type: functional; summary of the method: as §2
[12] = tested on: Ralstonia solanacearum; experiment: Antibacterial activity against Ralstonia solanacearum in tobacco plant assessed as disease index at 500 ug/ml measured after 21 days of spraying under green house conditions; assay type: functional; summary of the method: as §2
[13] = tested on: Ralstonia solanacearum; experiment: Antibacterial activity against Ralstonia solanacearum in tobacco field assessed as inhibition of disease at 405 g/ha measured after 14 days of spraying; assay type: functional; summary of the method: as §1
[14] = tested on: Ralstonia solanacearum; experiment: Antibacterial activity against Ralstonia solanacearum in tobacco plant assessed as control efficacy at 500 ug/ml measured after 14 days of spraying under green house conditions; assay type: functional; summary of the method: as §2
[15] = tested on: Ralstonia solanacearum; experiment: Antibacterial activity against Ralstonia solanacearum assessed as growth inhibition at 500 ug/ml by turbidometer test (beneficial crop tobacco plant); assay type: functional
[16] = tested on: Ralstonia solanacearum; experiment: Antibacterial activity against Ralstonia solanacearum in tobacco field assessed as inhibition of disease at 540 g/ha measured after 7 days of spraying; assay type: functional, organism-based; summary of the method: as §1
[17] = tested on: Ralstonia solanacearum; experiment: Antibacterial activity against Ralstonia solanacearum in tobacco field assessed as inhibition of disease at 540 g/ha measured after 21 days of spraying; assay type: functional, organism-based; summary of the method: as §1
[18] = tested on: Ralstonia solanacearum; experiment: Antibacterial activity against Ralstonia solanacearum in tobacco field assessed as inhibition of disease at 540 g/ha measured after 14 days of spraying; assay type: functional, organism-based; summary of the method: as §1
[19] = Ralstonia solanacearum, read-out: EC50

Molecule: CCS(=O)(=O)c1nnc(-c2ccc(F)cc2)o1
- inhibition (INH) [1]: 71.9%
- inhibition (INH) [2]: 65.3%
- Activity [3]: 40%
- Activity [4]: 100%
- Activity [5]: 13.3%
- inhibition at 200 µg/mL [6]: 100%
- Activity [7]: 13.3%
- EC50 [8, 19]: 32.1 µg/mL (≈ 125 µM)
- Efficacy [9]: 38.3%
- Activity [10]: 60%
- Efficacy [11]: 85.5%
- Activity [12]: 61.7%
- inhibition (INH) [13]: 68.8%
- Efficacy [14]: 59.3%
- inhibition at 500 µg/mL [15]: 100%

Molecule: CS(=O)(=O)c1nnc(-c2ccccc2Br)o1
- inhibition at 200 µg/mL [6]: 9.9%
- inhibition at 500 µg/mL [15]: 14.2%

Molecule: Saisentong
- inhibition [16]: 61.2%
- inhibition [17]: 67.3%
- Activity [3]: 40%
- Activity [4]: 100%
- Activity [5]: 6.7%
- inhibition [6]: 100%
- Activity [7]: 6.7%
- inhibition [18]: 71.1%
- Efficacy [9]: 21.7%
- Activity [10]: 73.3%
- Efficacy [11]: 92.7%
- Activity [12]: 78.3%
- Efficacy [14]: 59.3%
- inhibition [15]: 100%

Molecule: CS(=O)(=O)c1nnc(-c2ccc(F)c(F)c2)o1
- inhibition at 200 µg/mL [6]: 11.1%
- inhibition at 500 µg/mL [15]: 12%

Molecule: CCS(=O)(=O)c1nnc(-c2ccc(Cl)c([N+](=O)[O-])c2)o1
- inhibition at 200 µg/mL [6]: 17%
- inhibition at 500 µg/mL [15]: 46%

Molecule: CCS(=O)(=O)c1nnc(-c2cccc(F)c2)o1
- inhibition at 200 µg/mL [6]: 100%
- EC50 [8, 19]: 47.9 µg/mL (≈ 187 µM)
- inhibition at 500 µg/mL [15]: 100%

Molecule: COPPER HYDROXIDE [listing 1 of 2 here]
- EC50 [8]: 45.9 µg/mL

Molecule: CCS(=O)(=O)c1nnc(-c2ccccc2)o1
- Activity [3]: 86.7%
- Activity [4]: 100%
- Activity [5]: 60%
- inhibition at 200 µg/mL [6]: 100%
- Activity [7]: 60%
- EC50 [8, 19]: 39.8 µg/mL (≈ 167 µM)
- Efficacy [9]: 8.3%
- Activity [10]: 100%
- Efficacy [11]: 34.6%
- Activity [12]: 91.7%
- Efficacy [14]: 12%
- inhibition at 500 µg/mL [15]: 100%

Molecule: CCS(=O)(=O)c1nnc(-c2ccc(OC)c(OC)c2)o1
- inhibition at 200 µg/mL [6]: 2.8%
- inhibition at 500 µg/mL [15]: 9.3%

Molecule: CCS(=O)(=O)c1nnc(-c2ccc(C)cc2)o1
- inhibition at 200 µg/mL [6]: 15%
- inhibition at 500 µg/mL [15]: 39%

Molecule: COPPER HYDROXIDE [listing 2 of 2 here]
- Activity [3]: 95%
- Activity [4]: 100%
- Activity [5]: 53.3%
- Activity [7]: 50.3%
- Efficacy [9]: 0%
- Activity [10]: 100%
- Efficacy [11]: 41.9%
- Activity [12]: 100%
- Efficacy [14]: 3.4%

Molecule: CS(=O)(=O)c1nnc(-c2ccc(Cl)c([N+](=O)[O-])c2)o1
- inhibition at 200 µg/mL [6]: 0%
- inhibition at 500 µg/mL [15]: 20.1%

Molecule: CCS(=O)(=O)c1nnc(-c2ccc(F)cc2F)o1
- inhibition at 200 µg/mL [6]: 92.3%
- EC50 [8, 19]: 60.3 µg/mL (≈ 220 µM)
- inhibition at 500 µg/mL [15]: 100%

Molecule: COc1ccc(-c2nnc(S(C)(=O)=O)o2)cc1OC
- inhibition at 200 µg/mL [6]: 6%
- inhibition at 500 µg/mL [15]: 10.1%

Molecule: CCS(=O)(=O)c1nnc(-c2ccc(F)c(F)c2)o1
- inhibition at 200 µg/mL [6]: 46.7%
- inhibition at 500 µg/mL [15]: 52%

Molecule: CS(=O)(=O)c1nnc(Cc2ccc(Cl)cc2)o1
- inhibition at 200 µg/mL [6]: 19.2%
- inhibition at 500 µg/mL [15]: 31%

Molecule: CCS(=O)(=O)c1nnc(Cc2ccc(Cl)cc2)o1
- inhibition at 200 µg/mL [6]: 18.7%
- inhibition at 500 µg/mL [15]: 31.4%
